Reference: ChEMBL document CHEMBL3994654, “Discovery of phenyl acetamides as potent and selective GPR119 agonists” (Bioorg Med Chem Lett, 2017)
pEC50, pIC50: −log10 of the molar value. Values after ≈ are worked out from the molar mass of the structure shown.

What was measured:
[1] = Volume of distribution in rhesus monkey at 0.5 mg/kg, iv by LC-MS/MS analysis; assay type: ADME, organism-based, Macaca mulatta; conditions: in vivo
[2] = test system: Rattus norvegicus; assay: Unbound clearance in Wistar Han rat at 0.5 mg/kg, iv by LC-MS/MS analysis; assay type: ADME, organism-based; conditions: in vivo
[3] = Plasma clearance in Beagle dog at 0.5 mg/kg, iv by LC-MS/MS analysis; assay type: ADME, organism-based, Canis lupus familiaris
[4] = Half life in Wistar Han rat at 0.5 mg/kg, iv by LC-MS/MS analysis; assay type: ADME, organism-based; conditions: in vivo
[5] = Plasma clearance in Wistar Han rat at 0.5 mg/kg, iv by LC-MS/MS analysis; assay type: ADME, organism-based
[6] = molecular target: T1, Glucose-dependent insulinotropic receptor (Homo sapiens, UniProt Q8TDV5); assay: Agonist activity at human GPR119 expressed in HEK293 cells assessed as increase in intracellular cAMP level after 60 mins by HTRF assay; assay type: functional, cell-based
T1 sequence (Q8TDV5 whole entry): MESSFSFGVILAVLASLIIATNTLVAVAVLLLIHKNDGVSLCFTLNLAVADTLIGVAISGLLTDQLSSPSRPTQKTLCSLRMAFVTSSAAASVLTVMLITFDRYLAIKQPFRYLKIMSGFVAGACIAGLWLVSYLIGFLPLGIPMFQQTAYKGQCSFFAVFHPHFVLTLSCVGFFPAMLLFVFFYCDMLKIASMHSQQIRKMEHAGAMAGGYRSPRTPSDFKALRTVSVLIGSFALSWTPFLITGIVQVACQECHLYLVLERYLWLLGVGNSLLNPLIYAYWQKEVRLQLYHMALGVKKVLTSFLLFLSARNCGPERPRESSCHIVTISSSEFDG
Method in brief: (§1)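 cAMP stimulation is also given as % control at the top concentration, relative to an internal agonist control set at 100% cAMP stimulation. EC50 values are means of at least 2 independent experiments, except for two compounds.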

[7] = Volume of distribution in Wistar Han rat at 0.5 mg/kg, iv by LC-MS/MS analysis; assay type: ADME, organism-based; conditions: in vivo
[8] = Ratio of drug level in C57BL/6 Tac mouse blood to plasma at 0.1 mg/kg, po via gavage measured at 90 mins post dose; assay type: ADME, organism-based; conditions: blood and plasma
[9] = Fraction unbound in dog plasma; assay type: ADME, cell-free, Canis lupus familiaris
[10] = molecular target: T2, Nuclear receptor subfamily 1 group I member 2 (Homo sapiens, UniProt O75469); assay: Activity at human PXR; assay type: ADME
T2 sequence (O75469 whole entry): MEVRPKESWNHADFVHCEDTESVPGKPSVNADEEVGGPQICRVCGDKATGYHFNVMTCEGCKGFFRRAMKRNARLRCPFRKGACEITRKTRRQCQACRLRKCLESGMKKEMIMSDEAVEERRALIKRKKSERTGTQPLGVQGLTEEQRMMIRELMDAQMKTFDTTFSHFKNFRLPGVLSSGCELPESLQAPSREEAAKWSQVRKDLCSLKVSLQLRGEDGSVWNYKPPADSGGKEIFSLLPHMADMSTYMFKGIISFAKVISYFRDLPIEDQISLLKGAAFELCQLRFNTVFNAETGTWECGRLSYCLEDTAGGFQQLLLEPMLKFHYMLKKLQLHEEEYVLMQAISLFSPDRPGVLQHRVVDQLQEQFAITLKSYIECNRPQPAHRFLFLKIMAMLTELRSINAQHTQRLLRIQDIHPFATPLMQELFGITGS

[11] = test system: Mus musculus; assay: Antidiabetic activity in C57BL/6 Tac mouse assessed as maximum decrease in blood glucose AUC administered via oral gavage 30 mins prior to oral glucose load measured at 20 to 60 mins post glucose challenge by OGTT; assay type: functional; conditions: C57BL/6, po, read-out: MED
Method in brief: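 Eleven-week-old lean C57BL/6 Tac mice (n = 8/group) were fasted overnight and dosed by oral gavage in PEG400/23.5% HPBCD (15/85 v/v). Oral glucose (3 g/kg) was given 30 min later. Tail-nick glucometer glucose at 0, 20, 40, 60 min; glucose AUC per mouse, expressed as % change vs vehicle, with t-test or one-way ANOVA. Dose titration gave the minimal dose for maximal efficacy.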

[12] = Fraction unbound in human plasma; assay type: ADME, cell-free
[13] = molecular target: T3, Glucose-dependent insulinotropic receptor (Mus musculus, UniProt Q7TQP3); assay: Agonist activity at mouse GPR119 expressed in CHO cells co-expressing Galpha15 assessed as increase in intracellular cAMP level after 60 mins by HTRF assay; assay type: functional, cell-based; method in brief: as §1
T3 sequence (Q7TQP3 whole entry): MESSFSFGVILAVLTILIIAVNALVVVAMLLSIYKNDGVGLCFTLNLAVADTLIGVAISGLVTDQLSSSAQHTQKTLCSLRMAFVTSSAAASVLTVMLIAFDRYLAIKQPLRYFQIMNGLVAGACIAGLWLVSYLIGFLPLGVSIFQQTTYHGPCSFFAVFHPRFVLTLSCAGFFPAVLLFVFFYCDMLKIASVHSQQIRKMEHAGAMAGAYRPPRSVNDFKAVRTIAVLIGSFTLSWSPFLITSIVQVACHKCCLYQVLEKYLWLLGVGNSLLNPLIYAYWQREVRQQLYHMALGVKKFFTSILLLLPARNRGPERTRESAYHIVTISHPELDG

[14] = Intrinsic clearance in dog liver microsomes; assay type: ADME, Canis lupus familiaris, microsome; conditions: read-out: CLH
[15] = Agonist activity at rhesus monkey GPR119; parameters: species or system Macaca mulatta
[16] = molecular target: T4, Glucose-dependent insulinotropic receptor (Mus musculus) (UniProt Q7TQP3); assay: Agonist activity at mouse GPR119 expressed in CHO cells co-expressing Galpha15 assessed as increase in intracellular cAMP level after 60 mins by HTRF assay relative to control; assay type: functional, cell-based
T4 sequence (whole entry): T3 sequence (Q7TQP3 whole entry)
Method in brief: (§2)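 EC50 values are means of at least 2 independent experiments, with a few single determinations. Maximal response is reported as the percentage of cAMP stimulation at the maximal dose tested, normalised to an internal agonist control set as 100%.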

[17] = Intrinsic clearance in rat liver microsomes; assay type: ADME, microsome; conditions: read-out: CLH
[18] = molecular target: T5, Voltage-gated inwardly rectifying potassium channel KCNH2 (Homo sapiens, UniProt Q12809)
T5 sequence (Q12809 whole entry): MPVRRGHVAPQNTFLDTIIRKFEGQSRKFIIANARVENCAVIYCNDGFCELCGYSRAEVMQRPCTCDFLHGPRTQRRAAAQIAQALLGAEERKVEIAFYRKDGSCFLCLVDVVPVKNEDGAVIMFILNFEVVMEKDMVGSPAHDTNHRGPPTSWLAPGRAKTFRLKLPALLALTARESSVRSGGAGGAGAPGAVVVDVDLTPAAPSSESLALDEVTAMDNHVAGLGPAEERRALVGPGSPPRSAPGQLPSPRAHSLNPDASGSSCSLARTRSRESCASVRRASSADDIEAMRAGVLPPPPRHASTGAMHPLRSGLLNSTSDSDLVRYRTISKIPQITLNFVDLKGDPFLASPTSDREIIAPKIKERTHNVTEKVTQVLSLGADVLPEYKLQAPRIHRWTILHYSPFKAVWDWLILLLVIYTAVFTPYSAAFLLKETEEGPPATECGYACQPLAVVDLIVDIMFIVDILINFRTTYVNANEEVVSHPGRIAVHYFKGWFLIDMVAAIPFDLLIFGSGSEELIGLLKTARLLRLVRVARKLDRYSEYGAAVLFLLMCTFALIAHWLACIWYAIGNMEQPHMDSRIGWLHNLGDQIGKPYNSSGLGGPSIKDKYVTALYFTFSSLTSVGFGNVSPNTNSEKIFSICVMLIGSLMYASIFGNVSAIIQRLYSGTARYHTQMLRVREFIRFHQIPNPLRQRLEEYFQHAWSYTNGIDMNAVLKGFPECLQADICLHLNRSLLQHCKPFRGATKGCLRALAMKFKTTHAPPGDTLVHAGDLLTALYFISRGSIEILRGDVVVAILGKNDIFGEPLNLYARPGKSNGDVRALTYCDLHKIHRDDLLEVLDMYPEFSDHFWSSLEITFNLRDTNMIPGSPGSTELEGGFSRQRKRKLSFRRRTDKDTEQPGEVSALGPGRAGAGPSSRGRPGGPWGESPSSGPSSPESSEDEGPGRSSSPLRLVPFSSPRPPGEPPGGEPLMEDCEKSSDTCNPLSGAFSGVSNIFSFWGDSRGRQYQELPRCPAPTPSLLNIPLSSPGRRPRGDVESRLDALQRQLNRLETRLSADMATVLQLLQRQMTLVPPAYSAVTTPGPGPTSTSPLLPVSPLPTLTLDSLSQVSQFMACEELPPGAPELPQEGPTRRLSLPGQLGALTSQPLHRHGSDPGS

[19] = Intrinsic clearance in human liver microsomes; assay type: ADME, microsome; conditions: read-out: CLH
[20] = Kinetic solubility in fasted state simulated intestinal fluid at pH 6.5; assay type: physicochemical; conditions: read-out: Kinetic_solubility
[21] = molecular target: T5, Voltage-gated inwardly rectifying potassium channel KCNH2; assay: Inhibition of human ERG by PatchXpress method
[22] = Fraction unbound in rhesus monkey plasma; assay type: ADME, cell-free, Macaca mulatta
[23] = test system: Rattus norvegicus; assay: Unbound volume of distribution in Wistar Han rat at 0.5 mg/kg, iv by LC-MS/MS analysis; assay type: ADME, organism-based; conditions: in vivo
[24] = Solubility in fasted state simulated intestinal fluid using crystalline compound by equilibration method; assay type: physicochemical
[25] = Oral bioavailability in rhesus monkey by LC-MS/MS analysis; assay type: ADME, organism-based, Macaca mulatta; conditions: in vivo
[26] = molecular target: T6, Glucose-dependent insulinotropic receptor (Homo sapiens) (UniProt Q8TDV5); assay: Agonist activity at human GPR119 expressed in HEK293 cells assessed as increase in intracellular cAMP level after 60 mins by HTRF assay relative to control; assay type: functional, cell-based; method in brief: as §2
T6 sequence (whole entry): T1 sequence (Q8TDV5 whole entry)

[27] = Lipophilicity, log D of the compound at pH 7 by HPLC method; assay type: physicochemical; conditions: buffer
[28] = Fraction unbound in rat plasma; assay type: ADME, cell-free
[29] = Volume of distribution in Beagle dog at 0.5 mg/kg, iv by LC-MS/MS analysis; assay type: ADME, organism-based, Canis lupus familiaris; conditions: in vivo
[30] = Oral bioavailability in Wistar Han rat by LC-MS/MS analysis; assay type: ADME, organism-based; conditions: in vivo
[31] = Half life in Beagle dog at 0.5 mg/kg, iv by LC-MS/MS analysis; assay type: ADME, organism-based, Canis lupus familiaris; conditions: in vivo
[32] = molecular target: Cytochrome P450 3A4 (Homo sapiens, UniProt P08684); assay: Inhibition of CYP3A4 (unknown origin); assay type: ADME
Chain of Cytochrome P450 3A4 (P08684 whole entry): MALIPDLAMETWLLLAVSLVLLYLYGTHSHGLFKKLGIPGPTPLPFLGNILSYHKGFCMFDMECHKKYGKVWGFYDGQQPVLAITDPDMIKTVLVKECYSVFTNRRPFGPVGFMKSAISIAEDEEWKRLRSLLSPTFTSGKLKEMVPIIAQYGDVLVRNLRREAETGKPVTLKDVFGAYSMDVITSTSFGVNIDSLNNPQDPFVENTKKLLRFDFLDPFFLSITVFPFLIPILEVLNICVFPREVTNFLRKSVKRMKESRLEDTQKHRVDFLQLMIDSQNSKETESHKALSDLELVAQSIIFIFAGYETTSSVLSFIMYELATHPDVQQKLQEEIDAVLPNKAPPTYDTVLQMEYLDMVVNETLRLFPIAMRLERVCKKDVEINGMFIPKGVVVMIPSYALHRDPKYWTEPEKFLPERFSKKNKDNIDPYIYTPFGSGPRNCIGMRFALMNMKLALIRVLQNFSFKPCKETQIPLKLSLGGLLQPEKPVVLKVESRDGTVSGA

[33] = Plasma clearance in rhesus monkey at 0.5 mg/kg, iv by LC-MS/MS analysis; assay type: ADME, organism-based, Macaca mulatta
[34] = Oral bioavailability in Beagle dog by LC-MS/MS analysis; assay type: ADME, organism-based, Canis lupus familiaris; conditions: in vivo
[35] = Half life in rhesus monkey at 0.5 mg/kg, iv by LC-MS/MS analysis; assay type: ADME, organism-based, Macaca mulatta; conditions: in vivo
[36] = Drug uptake in C57BL/6 Tac mouse blood at 0.1 mg/kg, po via gavage measured at 90 mins post dose; assay type: ADME, organism-based; conditions: whole blood, read-out: Drug uptake
Method in brief: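 Blood drug concentration was taken at 90 min after an oral 0.1 mpk dose in mice, within oGTT dose-titration PK/PD studies.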

[37] = Intrinsic clearance in rhesus monkey liver microsomes; assay type: ADME, Macaca mulatta, microsome; conditions: read-out: CLH

## COCc1cnc(N2CCC([C@H]3C[C@H]3CCOc3cc(F)c(CC(=O)N4CCC4)c(F)c3)CC2)nc1
[1]
  Vd: 3.5 L/kg
[2]
  CL free: 430 mL/min/kg
[3]
  clearance: 2 mL/min/kg
[4]
  half-life: 3.5 h
[5]
  clearance: 29 mL/min/kg
[6]
  pEC50: 9.70
[7]
  Vd: 4.8 L/kg
[8]
  blood plasma ratio at 1.5 h: 0.55
[9]
  fraction unbound: 0.055
[10]
  pEC50: < 4.52
[11]
  minimal effective dose: 0.1 mg/kg
[12]
  fraction unbound: 0.038
[13]
  pEC50: 9.10
[14]
  CLint scaled: 39 mL/min/kg
[15]
  pEC50: 10.00
[16]
  Activity: 116%
[17]
  CLint scaled: 189 mL/min/kg
[18]
  pIC50: 5.04
[19]
  CLint scaled: 39 mL/min/kg
[20]
  solubility kinetic: 139 µM (≈ 69.6 µg/mL)
[21]
  pIC50: 4.92
[22]
  fraction unbound: 0.08
[23]
  Vdu: 72 L/kg
[24]
  solubility thermodynamic: 51 µg/mL (≈ 102 µM)
[25]
  bioavailability: 44%
[26]
  Activity: 91%
[27]
  logD: 4.1
[28]
  fraction unbound: 0.067
[29]
  Vd: 4.3 L/kg
[30]
  bioavailability: 80%
[31]
  half-life: 29 h
[32]
  pIC50: < 4.30
[33]
  clearance: 14 mL/min/kg
[34]
  bioavailability: 55%
[35]
  half-life: 7.6 h
[36]
  concentration at 1.5 h: 10 nM
[37]
  CLint scaled: 44 mL/min/kg

## O=C(Cc1ccc(OCC[C@@H]2C[C@@H]2C2CCN(c3ncc(Cl)cn3)CC2)cc1F)N1CCCCC1
[6]
  pEC50: 8.82
[13]
  pEC50: 8.66
[16]
  Activity: 92%
[18]
  pIC50: 5.48
[20]
  solubility kinetic: 124 µM (≈ 62.1 µg/mL)
[26]
  Activity: 116%

## NC(=O)Cc1ccc(OCC[C@@H]2C[C@@H]2C2CCN(c3ncc(Cl)cn3)CC2)cc1
[6]
  pEC50: 7.17
[13]
  pEC50: 7.80
[16]
  Activity: 68%
[26]
  Activity: 85%

## O=C(Cc1ccc(OCC[C@@H]2C[C@@H]2C2CCN(c3ncc(Cl)cn3)CC2)cc1F)N1CC(O)C1
[4]
  half-life: 3.5 h
[6]
  pEC50: 9.10
[13]
  pEC50: 8.17
[16]
  Activity: 110%
[20]
  solubility kinetic: 144 µM (≈ 70.4 µg/mL)
[26]
  Activity: 89%

## CCc1cnc(N2CCC([C@H]3C[C@H]3CCOc3ccc(CC(=O)N4CCC4)c(F)c3)CC2)nc1
[6]
  pEC50: 9.40
[13]
  pEC50: 9.08
[16]
  Activity: 111%
[18]
  pIC50: 5.49
[20]
  solubility kinetic: 140 µM (≈ 65.3 µg/mL)
[26]
  Activity: 103%

## CC1(OC(=O)N2CCC([C@H]3C[C@H]3CCOc3ccc(CC(=O)N4CCC4)c(F)c3)CC2)CC1
[4]
  half-life: 1.6 h
[6]
  pEC50: 8.48
[13]
  pEC50: 8.18
[16]
  Activity: 115%
[18]
  pIC50: 4.64
[20]
  solubility kinetic: 138 µM (≈ 63.3 µg/mL)
[21]
  pIC50: 5.07
[26]
  Activity: 127%
